# High-throughput results deposited in PubChem by Columbia University Molecular Screening Center.
# Insulin prom act: TRM-6 insulin promoter activation | TRM-6 cells, insulin promoter eGFP reporter, imaging; plate-scaled: unstimulated 0, stimulated control 100 | activation, % at 2 µM | 0.81% of 130,000 active;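 active means activation at 2 µM above a set limit, confirmed on inspection of the cell images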;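 further: share of cells whose green reporter signal exceeds an intensity cutoff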
#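 Test system: human fetal islet-derived TRM-6 cells with tamoxifen-inducible insulin promoter–eGFP reporter. Compound dosing: 2 µM final, single concentration. Incubation: tamoxifen pre-incubation 15 h overnight, then compound exposure 48 h at 37 °C. Signal: fixed-cell fluorescence microscopy, eGFP plus Hoechst.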
# Hits are given with their value; n = inactive. This excerpt belongs to a sample that is enriched for hits.
SMILES,Insulin prom act
COc1ccc(/C=C2\CC/C(=C\c3ccc(OC)c(OC)c3)C2=O)cc1OC,n
CCN1CCCC1CNCc1ccccc1OCc1ccc(F)cc1 (configuration not stated),97
O=C(NC(=S)Nc1nc2ccccc2s1)c1cccs1,n
COCCn1c(SCC(=O)NCc2ccco2)nc2cccnc21,n
Brc1ccccc1-c1nnc(SCc2nc3ccccc3s2)o1,n
CC1CC1C(=O)OCC(=O)NC(=O)NC12CC3CC(CC(C3)C1)C2 (configuration not stated),n
Cc1ccc(NC(=O)CCC(=O)OCC(=O)c2ccc(-c3ccccc3)cc2)cc1,n
Cn1c(=O)c2cc(S(=O)(=O)N3CCN(c4cccc(C(F)(F)F)c4)CC3)ccc2n(C)c1=O,n
CCOc1ccc(S(=O)(=O)NN)cc1,n
CCn1c(=S)[nH]c2cc(C(=O)OC)ccc2c1=O,n
CC(C)(C)NC(=O)COC(=O)c1cncc(Br)c1,n
COc1ccc(-c2cc(C(F)(F)F)nc(SCC(=O)NCc3cccs3)n2)cc1OC,n
Cc1ccc(C(C(=O)NC2CCCC2)N(Cc2ccco2)C(=O)CCC(=O)Nc2cc(C)on2)cc1 (configuration not stated),810
Nc1c(Cl)cc2c(c1Oc1ccccc1)C(=O)c1ccccc1C2=O,n
Cc1cc(C)n2nc(N)c(N=Nc3cccc(Cl)c3)c2n1,n
COC(=O)c1cc(Cl)c(NC(=O)Cc2ccccc2)cc1OC,n
CCNc1ccc(Br)cc(C(=O)/C=C/c2ccccc2Cl)c1=O,800
CCCC(=O)N1CC2(CCC)CN(C(=O)CCC)CC(CCC)(C1)C2=O,n
Cc1cc(C)c(NC(=O)Cc2ccc(-n3cccc3)cc2)c(C)c1,n
CCSc1nnc(NC(=O)C(C)(C)C)s1,n
O=C(COC(=O)c1cccc(Oc2ccccc2)c1)NCc1ccco1,n
CC(c1ccccc1)N1C(=O)c2ccc(C(=O)NCc3ccco3)cc2C1=O (configuration not stated),440
COc1ccc(NC(=O)CC2C(=O)N(C)C(=S)N2CCc2ccccc2)cc1 (configuration not stated),n
CC(C)NC(=O)CCCc1c[nH]c2ccccc12,n
Cn1c(SCC(=O)Nc2ccccc2[N+](=O)[O-])nnc1C(F)(F)F,n
SMILES,Insulin prom act
Cn1cccc1/C=N/NC(=O)c1ccn[nH]1,n
COc1ccc(CN(CC(=O)NCc2ccco2)C(=O)CCC(=O)Nc2nccs2)cc1,n
NC(=O)C1(N2CCCCC2)CCN(C(=O)CSc2nc3ccccc3o2)CC1,n
Cc1nc(SCC(O)CO)c([N+](=O)[O-])[nH]1 (configuration not stated),n
CC(C)c1cc(NC(=O)CCl)on1,n
Cc1cc(C)cc(NC(=O)c2cc(C)nn2C)c1,n
CSc1[nH]c(=O)c(C(=O)O)cc1C#N,n
CCc1nnc(NC(=O)CSc2nnc(C)n2-c2ccc(C)cc2)s1,n
O=C(CSc1nnc(Cc2ccccc2)o1)NCc1ccco1,n
COc1ccc(C)cc1NC(=O)NCc1ccc(F)cc1,n
COc1cc(/C=N/Nc2nc3ccccc3o2)cc(OC)c1O,n
Cc1ccc(SCCCn2cnc3ccccc3c2=O)cc1,n
Nc1nncn1C(=O)c1c(Cl)cccc1Cl,444
COc1ccc(Br)cc1C(=O)NC(=S)Nc1ccc(Cl)c(C(=O)O)c1,n
O=C(Nc1ccccn1)c1ccc(S(=O)(=O)c2ccc(Cl)cc2)cc1,n
Cc1ccc2cc(CN(Cc3ccco3)C(=O)NCc3ccccc3)c(=O)[nH]c2c1C,160
CC(=O)c1c(C(C)=O)c(C)n(-c2nc(-c3ccccc3)c(C)s2)c1C,n
Cc1onc(-c2ccccc2)c1C(=O)N1CCN(C(=O)c2ccco2)CC1,n
COc1ccc(CNC(=O)C(c2cccs2)N(Cc2ccco2)C(=O)Cc2cccs2)cc1 (configuration not stated),n
Cc1ccc(C)c(N2CCN(C(c3ccc(N(C)C)cc3)c3nnnn3C(C)(C)C)CC2)c1 (configuration not stated),n
COC(=O)C1=C(C)NC(=S)NC1c1ccc(-c2ccccc2C(=O)OC)o1 (configuration not stated),429
COc1cc(/C=N\Nc2nc3ccccc3o2)cc(OC)c1OC,469
Cn1c(=N)n(CC(=O)O)c2ccccc21,n
CCOC(=O)c1c(NC(=O)Cc2cccs2)sc(C(=O)NC2CCCC2)c1C,n
Cn1nnc2cc(C(=O)NCc3ccco3)ccc21,n
SMILES,Insulin prom act
CCCCNC(=O)c1ccc(CS(=O)(=O)Cc2ccccc2F)o1,n
CCCn1c(CN2CCCCC2CC)nc2c1c(=O)n(C)c(=O)n2C (configuration not stated),600
CN1C(=O)/C(=C/c2ccccc2OCc2cccc(F)c2)N(C)C1=S,n
c1ccc(Cn2ccc(-c3cnc(-c4ccccc4)s3)n2)cc1,n
Cc1cccc(-n2ncc3c(Nc4c(C)n(C)n(-c5ccccc5)c4=O)ncnc32)c1,n
C/C(Cn1nnc([N+](=O)[O-])n1)=N\NC(=O)c1ccncc1,n
